Assay results: ChEMBL document CHEMBL3227981, “Studies on biologically active nucleosides and nucleotides. 5. Synthesis and antitumor activity of some 2,2'-anhydro-1-(3',5'-di-O-acyl-beta-D-arabinofuranosyl)cytosine salts and 2,2'-anhydro-1-(3'-O-acyl-beta-D-arabinofuranoxyl)cytosine 5'-phosphates” (J Med Chem, 1979)

What was measured:
L1210 [1] = assay: Antitumor activity against mouse L1210 cells allografted in BDF1 mouse assessed as increase of host life span at 6.25 mg/kg, ip qd for 5 days; type: functional; details: route intraperitoneal
Method in brief: (§1)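 BDF1 mice were given 1×10^5 L1210 cells ip. Compound was dissolved or suspended in 0.9% NaCl with 0.1% HCO-60 and given ip daily for 5 days, starting 24 h after inoculation. Groups had 6–10 mice. ILS = (T/C − 1) × 100, from mean survival time of treated versus control mice, observed over 60 days.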

L1210 [2] = assay: Antitumor activity against mouse L1210 cells allografted in BDF1 mouse assessed as increase of host life span at 25 mg/kg, ip qd for 5 days; type: functional; details: route intraperitoneal; method in brief: as §1
L1210 [3] = assay: Antitumor activity against mouse L1210 cells allografted in BDF1 mouse assessed as increase of host life span at 100 mg/kg, ip qd for 5 days; type: functional; details: route intraperitoneal; method in brief: as §1
L1210 [4] = assay: Antitumor activity against mouse L1210 cells allografted in BDF1 mouse assessed as increase of host life span at 100 mg/kg, po qd for 5 days; type: functional
Method in brief: (§2)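 L1210 cells (1×10^5) were implanted ip in BDF1 mice. Oral dosing began 24 h later and ran once daily for 5 days, with compound in 0.9% saline containing 0.1% HCO-60 as solution or suspension. Six to ten mice per group. Percent ILS was (T/C − 1) × 100 on mean survival time, with a 30-day observation period.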

L1210 [5] = assay: Antitumor activity against mouse L1210 cells allografted in BDF1 mouse assessed as increase of host life span at 200 mg/kg, po qd for 5 days; type: functional; method in brief: as §2
[6] = Toxicity in ip dosed ICR mouse up to 3 weeks; type: organism-based; details: in vivo
Method in brief: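 Maximum tolerated dose was set from a single ip injection into three female ICR mice weighing 20–21 g, followed by 3 weeks of observation.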

## CCCCC(=O)O[C@H]1[C@H]2Oc3nc(=N)ccn3[C@@H]2O[C@@H]1COP(=O)(O)O
L1210 [1]
  Activity: 15.8%
L1210 [2]
  Activity: 37%
L1210 [3]
  Activity: 64.6%
L1210 [4]
  Activity: 22.7%
L1210 [5]
  Activity: 45.6%
[6]
  MTD at 504 h: 750 mg/kg
